OX1R antag-1: OX1R (HCRTR1) antagonists, primary screen, fluorescence, CHO/OX1R cells, Fluo-8 calcium, orexin A; AID 434989, 2010; 330,000 tested, 0.43% active; inhibition, % at 5 µM; Fluo-8 calcium fluorescence; Orexin/Hypocretin receptor type 1 (Homo sapiens), O43613;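 active means inhibition above its plate's threshold, mean inhibition of all tested compounds on the plate plus 3 SD, cut at about 37% in these data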;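 further: 0% = orexin A challenge wells and 100% = SB-334867-A antagonist wells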
OX1R antag-2: antagonists of human orexin 1 receptor (OX1R); Orexin/Hypocretin receptor type 1 (Homo sapiens), O43613; OX1R-expressing cells, FRET antagonist read-out; 330,000 tested, 1.8% active; inhibition, % at 6.6 µM; in the data active means inhibition mostly above about 38%, no sharp cut-off; inactive means mostly below about 40%;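 further: 0% = agonist challenge alone and 100% = reference antagonist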
GalR3 antag: GalR3 antagonists in HEK293 cells, primary screen, cell-based, fluorescence readout; HEK293 GalR3-CNG cAMP membrane potential fluorescence; galR3 body fused to GalR1 C-terminus; inhibition, % at 3 µM; 360,000 tested, 0.44% active;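 active means inhibition above the screen-wide average plus 3 SD, cut at about 13% in these data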;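 further: forskolin and galanin both at EC90 stimulate the cells; cAMP rise reported by CNG channel membrane potential dye signal; 0% = forskolin plus galanin with DMSO and 100% = forskolin alone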
Target sequence (O60755 1-299 limits assumed): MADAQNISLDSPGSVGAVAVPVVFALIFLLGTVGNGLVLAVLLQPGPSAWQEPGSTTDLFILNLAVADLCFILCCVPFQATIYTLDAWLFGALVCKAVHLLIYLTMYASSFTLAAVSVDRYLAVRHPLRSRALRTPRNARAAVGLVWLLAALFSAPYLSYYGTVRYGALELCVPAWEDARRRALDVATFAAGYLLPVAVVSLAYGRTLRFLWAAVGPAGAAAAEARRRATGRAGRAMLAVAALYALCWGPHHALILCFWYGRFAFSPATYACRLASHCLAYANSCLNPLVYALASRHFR
CHO parental Ca: ATP-evoked calcium signal inhibitors, parental CHO, primary screen, counter-screen for OX1R antagonist project, cell-based, fluorescence, Fluo-8 calcium dye; 330,000 tested, 0.63% active; inhibition, % at 5.6 µM; parental CHO-K1, ATP-induced calcium, Fluo-8 fluorescence;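 active means inhibition above that plate's mean sample inhibition plus 3 SD, cut at about 26% in these data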;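 further: 0% = ATP-challenged DMSO wells and 100% = DMSO wells without ATP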
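Test system: parental CHO cells; detection: calcium-sensitive Fluo-8 fluorescence; evaluation: percent inhibition of calcium signal; also added: ATP as calcium-mobilizing challenge; repeats: one well per compound; control set: ATP-challenged DMSO wells low, unchallenged DMSO wells high; compound: single nominal dose of 5.6 µM per compound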
GPR7 antagonist: GPR7 receptor antagonists, primary screen, cell-based, fluorescence, single concentration. Neuropeptides B/W receptor type 1 (Homo sapiens), P48145. GPR7-expressing cells, fluorescence antagonist assay. inhibition, % at 4.4 µM. 290,000 tested, 1.1% active; in the data active means inhibition above about 16%, passing the limit was not always enough;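 further: cells stimulated with the agonist NPW; 0% = agonist with vehicle and 100% = vehicle without agonist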
Target sequence (P48145 whole entry, looked up): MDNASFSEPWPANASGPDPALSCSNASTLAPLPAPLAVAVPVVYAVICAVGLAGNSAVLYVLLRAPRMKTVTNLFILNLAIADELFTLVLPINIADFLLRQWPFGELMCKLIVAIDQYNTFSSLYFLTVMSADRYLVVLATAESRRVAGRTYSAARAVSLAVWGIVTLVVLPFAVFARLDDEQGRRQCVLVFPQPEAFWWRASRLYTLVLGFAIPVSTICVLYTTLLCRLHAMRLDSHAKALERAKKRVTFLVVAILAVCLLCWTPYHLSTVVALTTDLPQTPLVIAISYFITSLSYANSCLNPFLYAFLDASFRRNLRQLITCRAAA
OX1R HTRF confirm: OX1R (HCRTR1) antagonists, confirmation, cell-based, HTRF; shares compounds with OX1R antag-2; OX1R-expressing cells, HTRF antagonist assay; inhibition, % at 6.6 µM; 1,800 tested, 49% active; in the data active means inhibition above about 55%;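 further: CHO cells expressing OX1R stimulated with orexin A at about EC80; 0% = agonist challenge alone and 100% = reference antagonist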
CHO-K1 HTRF: signal inhibition in parental CHO-K1 cells, counter-screen for OX1R antagonist project, cell-based, HTRF; shares compounds with OX1R antag-2; HTRF counterscreen; inhibition, % at 6.6 µM; 1,800 tested, 48% active; in the data active means inhibition above about 17%;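 further: 0% = agonist challenge with vehicle and 100% = vehicle alone without agonist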
Active calls of the source: *; / = not tested or not shown. Shown are actives, neighbours in structure and some others; about 3.1% of the full set was active somewhere.

SMILES	OX1R antag-1	OX1R antag-2	GalR3 antag	CHO parental Ca	GPR7 antagonist	OX1R HTRF confirm	CHO-K1 HTRF
CC(O)C(NS(=O)(=O)c1ccc(Cl)cc1)C(=O)OCC(=O)c1ccc2c(c1)NC(=O)CO2 (stereo not drawn)	/	/	2	/	/	/	/
O=C(NNC(=O)c1ccc([N+](=O)[O-])cc1Cl)c1ccncc1	-11	103*	0	-6	-1	39	44*
O/N=C/c1cc(Br)ccc1OCc1ccc(F)cc1	-31	17	-6	-2	7	/	/
COc1ccccc1-c1cnc(C(O)c2cc(C)c(OC)c(C)c2)[nH]1 (stereo not drawn)	/	/	-5	/	/	/	/
O=C(Nc1ccc2nn(-c3ccccc3)nc2c1)c1ccco1	21	95*	-6	7	1	71*	7
Cc1sc2nc(SC3CCOC3=O)n(Cc3ccccc3)c(=O)c2c1C (stereo not drawn)	-38	9	-4	-14	-8	/	/
COc1ccc(Cn2nnnc2C(c2cccs2)N2CCN(c3ccccc3)CC2)cc1 (stereo not drawn)	-23	29	-8	-9	-9	/	/
Cc1ccccc1N=C1c2cc([N+](=O)[O-])ccc2-c2ncccc21	-9	160*	-2	-9	5	36	42*
N#Cc1ncc(-c2ccc3c(c2)OCCOCCOCCOCCOCCO3)nc1C#N	-12	109*	-9	-11	-3	32	4
CCn1c2ccccc2c2cc(NC(=O)COC(=O)c3cc(OC)c(OC)cc3OC)ccc21	19	80*	1	-17	-7	89*	12
CCOC(=O)[C@@H]1CSCCS(=O)(=O)N1C(=O)[C@H](CCSC)NC(=O)OC(C)(C)C	/	/	-1	/	/	/	/
O=C(CSc1cccc[n+]1[O-])Nc1c(Br)cc([N+](=O)[O-])cc1Br	-3	118*	0	-15	-2	40	54*
CC(=O)N1CCN(c2ccc(C(N)=O)cc2[N+](=O)[O-])CC1	8	81*	0	-2	-1	27	30*
CNc1ccc2ncc(-c3ccccc3C(C)=O)n2n1	/	/	-1	/	/	/	/
COC(=O)c1sccc1NC(=O)c1ccc(C)o1	-19	21	-4	-5	-6	/	/
O=C1c2ccccc2S(=O)(=O)c2cc(C(=O)N3CCC(N4CCCC4)CC3)ccc21	-13	101*	-2	-6	/	45	88*
Nc1nc2ccccc2n1/N=C/c1ccc([N+](=O)[O-])s1	-4	78*	2	-4	-2	27	27*
C#CCOCCOCCOCCNc1nc(N2CCOCC2)nc(N2CCN(C(=O)[C@H](Cc3cc4ccccc4[nH]3)n3cc([C@@H](N)CC(C)C)nn3)CC2)n1	3	9	/	-3	-18	/	/
CCN(Cc1ccccc1)C(=O)C(C)OC(=O)c1cc(S(=O)(=O)Nc2c(C)n(C)n(-c3ccccc3)c2=O)ccc1C (stereo not drawn)	-25	23	0	-24	-8	/	/
CCN(CC(=O)Nc1sc2c(c1C#N)CCCC2)Cc1nc2ccccc2c(=O)[nH]1	24	83*	1	-14	-11	58*	0
O=C(Nc1ccccc1)c1cc([N+](=O)[O-])ccc1Cl	-8	16	-1	-21	/	/	/
Cc1cc(N(C)C)ccc1N=Nc1ccc2ncccc2c1	-3	83*	-2	-32	-13	75*	10
COc1ccccc1C(=O)NC1CCSc2ccccc21 (stereo not drawn)	-13	80*	-5	-19	3	66*	-8
CC(C)(CO)NC(=O)c1ccc2c(c1)C(=O)c1ccccc1-2	-21	21	-4	-14	-9	/	/
CSc1nc2n(n1)C(c1cccs1)C1=C(CCCC1=O)N2 (stereo not drawn)	-11	106*	-2	-12	-21	16	3
SMILES	OX1R antag-1	OX1R antag-2	GalR3 antag	CHO parental Ca	GPR7 antagonist	OX1R HTRF confirm	CHO-K1 HTRF
CC[C@H](C)[C@H](NS(=O)(=O)c1ccc(C)cc1)C(=O)N1CCC(C(=O)N[C@H](C(=O)O)C(C)C)CC1	-16	-3	/	2	-11	/	/
CCc1ccc(-c2cc(C)no2)cc1S(=O)(=O)NCc1ccc(OC)c(OC)c1	-22	23	-1	-12	1	/	/
COc1cccc(/C=N/NC(=O)c2c(-c3ccccc3)noc2C)c1OC	-22	23	0	-21	2	/	/
Cc1ccc(S(=O)(=O)N2C[C@H]3[C@H]4C(=O)N(Cc5ccccc5)C(=O)[C@H]4CC(=O)[C@H]3[C@@H]2c2ccccc2)cc1	/	/	-6	/	/	/	/
COc1ccc(-c2cnc3nc[nH]c(=O)c3n2)cc1	2	197*	-1	8	-13	56*	90*
O=[N+]([O-])c1ccc(Nc2cccc3c2[nH]c2c(-c4ccccc4)nccc23)c([N+](=O)[O-])c1	/	/	-6	/	/	/	/
O=C(NCc1ccccc1)/C(=C\c1ccc(F)cc1)NC(=O)c1ccco1	/	/	-6	/	/	/	/
CC(Cl)C(=O)Nc1cc(C(F)(F)F)ccc1N1CCOCC1 (stereo not drawn)	-22	94*	-3	0	-13	16	-4
Cc1cccc(S(=O)(=O)N(C)C[C@@H]2OCc3cnnn3CCCC(=O)N([C@@H](C)CO)C[C@@H]2C)c1	/	/	-4	/	/	/	/
COC(=O)C1=C(C)N(Cc2cccc(C(F)(F)F)c2)C(=NCc2cc(OC)c(OC)c(OC)c2)NC1c1ccccc1C(F)(F)F (stereo not drawn)	/	/	-3	/	/	/	/
O=C(CSc1nc2ccccc2[nH]1)Nc1cc(C(F)(F)F)ccc1N1CCOCC1	26	87*	-5	-16	-8	53	1
CC(C(=O)NCCN1C(=O)S/C(=C\c2cccnc2)C1=O)N1C(=O)c2ccccc2C1=O (stereo not drawn)	-34	79*	4	-14	-6	64*	40*
O=C(Cn1cnc2cc([N+](=O)[O-])ccc2c1=O)NCc1ccccc1	-15	95*	-3	-11	-9	55*	62*
O=C(O)c1ccc(Nc2cc(Cl)c3nonc3c2[N+](=O)[O-])cc1	-14	96*	-1	-16	-17	62*	98*
CCc1nc2ccc(C(=O)NCCCN(C)C)cn2c1N(C)Cc1ccc(OC)cc1	/	/	-4	/	/	/	/
O=c1[nH][nH]c2c1[C@H](c1ccc(F)cc1)O[C@H](C1CCCCC1)C2	/	/	-3	/	/	/	/
C=CC(=O)NC1CCCCN(C)C1=O (stereo not drawn)	/	/	-4	/	/	/	/
CC(CNC(=O)[C@H]1O[C@@H](n2cnc3c(=O)[nH]c(N)nc32)[C@H](O)[C@@H]1O)c1ccccc1 (stereo partly drawn)	/	/	0	/	/	/	/
O=c1[nH]cnc2ccccc12	-1	9	-4	-2	-5	/	/
CCCC[n+]1ccc(-c2nc3ccc([N+](=O)[O-])cc3[nH]2)cc1	-13	113*	-10	-5	-6	56*	80*

Source: PubChem (The Scripps Research Institute Molecular Screening Center)
